From ChEMBL document CHEMBL1687793, “Complementation of a Saccharomyces cerevisiae ERG11/CYP51 (sterol 14α-demethylase) doxycycline-regulated mutant and screening of the azole sensitivity of Aspergillus fumigatus isoenzymes CYP51A and CYP51B” (2010)
Values after ≈ are worked out from the molar mass of the structure shown.

Assays:
Format in all cases: functional
Saccharomyces cerevisiae [1] = assay: Antimicrobial activity against Saccharomyces cerevisiae YUG37 transformed with plasmid carrying cyp51B gene with doxycycline-regulatable promoter by broth dilution method in presence of doxycycline
In short: (§1)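 CLSI M27-A2 broth microdilution in induction medium (galactose plus raffinose, 2%) containing 5 μg ml−1 doxycycline. Inoculum 2.5 × 10^3 cells ml−1. Final fluconazole 0.031–16 μg ml−1; clotrimazole, itraconazole and posaconazole 0.004–2.0 μg ml−1. Plates incubated at 30°C and scored at 72 h. MIC is the lowest concentration giving ≥80% growth inhibition versus drug-free control wells.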

Saccharomyces cerevisiae [2] = assay: Antimicrobial activity against Saccharomyces cerevisiae YUG37 transformed with plasmid carrying cyp51A gene with doxycycline-regulatable promoter by broth dilution method in presence of doxycycline; in short: as §1
Saccharomyces cerevisiae [3] = assay: Antimicrobial activity against Saccharomyces cerevisiae YUG37 transformed with plasmid carrying cyp51A gene in reverse orientation without doxycycline-regulatable promoter by broth dilution method
In short: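 Reverse-oriented cyp51A control strain tested in galactose/raffinose medium without doxycycline. Otherwise CLSI M27-A2 broth microdilution with inoculum 2.5 × 10^3 cells ml−1. Incubated at 30°C and read at 72 h. MIC is the lowest concentration giving ≥80% growth inhibition relative to control wells.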

Saccharomyces cerevisiae [4] = assay: Induction of ergosterol production in Saccharomyces cerevisiae YUG37 transformed with plasmid carrying cyp51A gene in reverse orientation without doxycycline-regulatable promoter by GC-MS analysis
In short: (§2)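 The control was YUG37-erg11 transformed with pYES2.1 carrying reverse-oriented cyp51A, in triplicate. It was cultured 72 h (30°C, 180 rpm) in galactose/raffinose (2%) YM either with 5 μg ml−1 doxycycline or without doxycycline. GC-MS sterol profiling gave mean % of sterol composition (SD).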

Saccharomyces cerevisiae [5] = assay: Induction of 14alpha-Methylergosta 8,24-dien- 3beta-6alpha-diol production in Saccharomyces cerevisiae YUG37 transformed with plasmid carrying cyp51A gene in reverse orientation without doxycycline-regulatable promoter by GC-MS analysis; in short: as §2
Saccharomyces cerevisiae [6] = assay: Induction of 4alpha-methylfecosterol production in Saccharomyces cerevisiae YUG37 transformed with plasmid carrying cyp51A gene with compound-regulatable promoter by GC-MS analysis
In short: (§3)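 YUG37-erg11 yeast (native ERG11 under a doxycycline-regulatable promoter) carrying pYES2.1 with intronless A. fumigatus cyp51A or cyp51B. Single colonies, triplicate constructs, were grown in YM with 2% galactose/raffinose plus 5 μg ml−1 doxycycline for 72 h at 30°C and 180 rpm. Sterols were analysed by GC-MS and reported as mean % of sterol composition (SD).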

Saccharomyces cerevisiae [7] = assay: Induction of ergosterol production in Saccharomyces cerevisiae YUG37 transformed with plasmid carrying cyp51A gene with compound-regulatable promoter by GC-MS analysis; in short: as §3
Saccharomyces cerevisiae [8] = assay: Induction of lanosterol/obtusifoliol production in Saccharomyces cerevisiae YUG37 transformed with plasmid carrying cyp51A gene with compound-regulatable promoter by GC-MS analysis; in short: as §3
Saccharomyces cerevisiae [9] = assay: Induction of 4,14alpha-dimethylcholesta 8,24-dienol production in Saccharomyces cerevisiae YUG37 transformed with plasmid carrying cyp51A gene in reverse orientation without doxycycline-regulatable promoter by GC-MS analysis; in short: as §2
Saccharomyces cerevisiae [10] = assay: Induction of lanosterol/obtusifoliol production in Saccharomyces cerevisiae YUG37 transformed with plasmid carrying cyp51B gene with compound-regulatable promoter by GC-MS analysis; in short: as §3
Saccharomyces cerevisiae [11] = assay: Induction of 14alpha-Methylergosta 8,24-dien- 3beta-6alpha-diol production in Saccharomyces cerevisiae YUG37 transformed with plasmid carrying cyp51A gene with compound-regulatable promoter by GC-MS analysis; in short: as §3
Saccharomyces cerevisiae [12] = assay: Induction of 4alpha-methylfecosterol production in Saccharomyces cerevisiae YUG37 transformed with plasmid carrying cyp51A gene in reverse orientation without doxycycline-regulatable promoter by GC-MS analysis; in short: as §2
Saccharomyces cerevisiae [13] = assay: Induction of ergosterol production in Saccharomyces cerevisiae YUG37 transformed with plasmid carrying cyp51B gene with compound-regulatable promoter by GC-MS analysis; in short: as §3
Saccharomyces cerevisiae [14] = assay: Induction of 4,14alpha-dimethylcholesta 8,24-dienol production in Saccharomyces cerevisiae YUG37 transformed with plasmid carrying cyp51B gene with compound-regulatable promoter by GC-MS analysis; in short: as §3
Saccharomyces cerevisiae [15] = assay: Induction of 14alpha-Methylergosta 8,24-dien- 3beta-6alpha-diol production in Saccharomyces cerevisiae YUG37 transformed with plasmid carrying cyp51B gene with compound-regulatable promoter by GC-MS analysis; in short: as §3
Saccharomyces cerevisiae [16] = assay: Induction of lanosterol/obtusifoliol production in Saccharomyces cerevisiae YUG37 transformed with plasmid carrying cyp51A gene in reverse orientation without doxycycline-regulatable promoter by GC-MS analysis; details: in the assay text read “with doxycycline-regulatable promoter” for “without doxycycline-regulatable promoter”; in short: as §2
Saccharomyces cerevisiae [17] = assay: Induction of 4,14alpha-dimethylcholesta 8,24-dienol production in Saccharomyces cerevisiae YUG37 transformed with plasmid carrying cyp51A gene with compound-regulatable promoter by GC-MS analysis; in short: as §3
Saccharomyces cerevisiae [18] = assay: Induction of 4alpha-methylfecosterol production in Saccharomyces cerevisiae YUG37 transformed with plasmid carrying cyp51B gene with compound-regulatable promoter by GC-MS analysis; in short: as §3
Saccharomyces cerevisiae [19] = assay: Ratio of MIC for Saccharomyces cerevisiae YUG37 transformed with plasmid carrying cyp51A gene with compound-regulatable promoter to MIC for Saccharomyces cerevisiae YUG37 transformed with plasmid carrying cyp51B gene with compound-regulatable promoter

Q: Which results are given for `CCC(C)n1ncn(-c2ccc(N3CCN(c4ccc(OCC5COC(Cn6cncn6)(c6ccc(Cl)cc6Cl)O5)cc4)CC3)cc2)c1=O` (stereo unspecified) [ITRACONAZOLE]?
A: MIC (Saccharomyces cerevisiae [1]): 0.125 µg/mL; MIC (Saccharomyces cerevisiae [2]): 0.125 µg/mL; MIC (Saccharomyces cerevisiae [3]): 0.031 µg/mL (≈ 0.0439 µM)

Q: Which MIC (Saccharomyces cerevisiae [1]) does the source give for `Clc1ccccc1C(c1ccccc1)(c1ccccc1)n1ccnc1` [CLOTRIMAZOLE] here?
A: The MIC was 0.016 µg/mL.

Q: And the MIC (Saccharomyces cerevisiae [2])?
A: Its MIC is 0.016 µg/mL.

Q: And the MIC (Saccharomyces cerevisiae [3])?
A: The MIC was 0.016 µg/mL (≈ 0.0464 µM).

Q: Which Activity (Saccharomyces cerevisiae [4]) does the source give for `C[C@H]1c2cccc(O)c2C(=O)C2=C(O)[C@]3(O)C(=O)C(C(N)=O)=C(O)[C@@H](N(C)C)[C@@H]3[C@@H](O)[C@@H]21.O` [DOXYCYCLINE] here?
A: The Activity was 4%.

Q: What about the Activity (Saccharomyces cerevisiae [5]) of the same compound?
A: Its Activity is 51.1%.

Q: And the Activity (Saccharomyces cerevisiae [6])?
A: The Activity was 2%.

Q: And the Activity (Saccharomyces cerevisiae [7])?
A: Its Activity is 40.8%.

Q: And the Activity (Saccharomyces cerevisiae [8])?
A: Its Activity is 34.1%.

Q: What about the Activity (Saccharomyces cerevisiae [9]) of the same compound?
A: The Activity was 3.3%.

Q: And the Activity (Saccharomyces cerevisiae [10])?
A: Its Activity is 45.4%.

Q: What about the Activity (Saccharomyces cerevisiae [11]) of the same compound?
A: The Activity was 20.5%.

Q: What about the Activity (Saccharomyces cerevisiae [12]) of the same compound?
A: The Activity was 1.9%.

Q: What about the Activity (Saccharomyces cerevisiae [13]) of the same compound?
A: Its Activity is 39.5%.

Q: What about the Activity (Saccharomyces cerevisiae [14]) of the same compound?
A: The Activity was 2.9%.

Q: And the Activity (Saccharomyces cerevisiae [15])?
A: Its Activity is 10.5%.

Q: And the Activity (Saccharomyces cerevisiae [16])?
A: The Activity was 40.6%.

Q: What about the Activity (Saccharomyces cerevisiae [17]) of the same compound?
A: Its Activity is 2.6%.

Q: And the Activity (Saccharomyces cerevisiae [18])?
A: The Activity was 1.7%.

Q: What does the source list for `CC[C@@H]([C@H](C)O)n1ncn(-c2ccc(N3CCN(c4ccc(OC[C@@H]5CO[C@@](Cn6cncn6)(c6ccc(F)cc6F)C5)cc4)CC3)cc2)c1=O` [POSACONAZOLE]?
A: MIC (Saccharomyces cerevisiae [1]): 0.063 µg/mL; MIC (Saccharomyces cerevisiae [2]): 0.063 µg/mL; MIC (Saccharomyces cerevisiae [3]): 0.063 µg/mL (≈ 0.0899 µM)

Q: Which MIC (Saccharomyces cerevisiae [1]) does the source give for `C[C@@H](c1ncncc1F)[C@](O)(Cn1cncn1)c1ccc(F)cc1F` [VORICONAZOLE] here?
A: The MIC was 0.004 µg/mL.

Q: And the MIC (Saccharomyces cerevisiae [2])?
A: The MIC was 0.004 µg/mL.

Q: And the MIC (Saccharomyces cerevisiae [3])?
A: The MIC was 0.004 µg/mL (≈ 0.0115 µM).

Q: `OC(Cn1cncn1)(Cn1cncn1)c1ccc(F)cc1F` [FLUCONAZOLE] was tested. Which MIC (Saccharomyces cerevisiae [1]) did it give?
A: The MIC was 0.5 µg/mL.

Q: What about the Ratio (Saccharomyces cerevisiae [19]) of the same compound?
A: Its Ratio is 16.

Q: What about the MIC (Saccharomyces cerevisiae [2]) of the same compound?
A: Its MIC is 8 µg/mL.

Q: And the MIC (Saccharomyces cerevisiae [3])?
A: The MIC was 0.25 µg/mL (≈ 0.816 µM).
